Data as given in ChEMBL document CHEMBL4406875, “Design, synthesis and biological evaluation of amino acids-oleanolic acid conjugates as influenza virus inhibitors” (Bioorg Med Chem, 2019).
Active and inactive are the calls of the source. The rule behind the calls is not given here.

Experiments:
[1] = test system: Influenza A virus; assay: Antiviral activity against Influenza A virus A/WSN/33(H1N1) infected in MDCK cells assessed as inhibition of virus-induced cytopathic effect at 100 uM measured after 45 hrs by CellTiter-Glo luminescence assay; type: functional, organism-based; conditions: A/WSN/1933(H1N1)
How it was run: (§1)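 Single-concentration screen at 100 μM in MDCK cells infected with A/WSN/33 under the same conditions: 1% FBS DMEM with 1 μg/mL trypsin, MOI 0.1, 45 h. Cytopathic effect was read by CellTiter-Glo luminescence against a DMSO negative control, from triplicate experiments.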

[2] = test system: MDCK; assay: Cytotoxicity against dog MDCK cells assessed as cell viability measured at 100 uM after 45 hrs by Celltiter-Glo luminescence assay; type: cell-based, Canis lupus familiaris
How it was run: (§2)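 Viability screen of uninfected MDCK cells at 100 μM compound, read by CellTiter-Glo luminescence with DMSO as negative control; triplicate experiments.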

[3] = test system: Influenza A virus; assay: Antiviral activity against Influenza A virus A/WSN/33(H1N1) infected in MDCK cells assessed as inhibition of virus-induced cytopathic effect at 100 uM measured after 45 hrs by CellTiter-Glo luminescence assay relative to control; type: functional; conditions: A/WSN/1933(H1N1); how it was run: as §1
[4] = target: Hemagglutinin (Influenza A virus) (UniProt B4URE7); assay: Inhibition of Influenza A virus HA-mediated chicken erythrocytes aggregation incubated for 30 mins
How it was run: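 Compound was 2-fold serially diluted in saline from 100 to 1.56 μM and mixed with an equal volume of influenza virus (2 HA units). Chicken red blood cells (1% v/v in saline) were then added. After 30 min at room temperature, erythrocyte aggregation was scored by eye. An anti-HA monoclonal antibody served as positive control.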

[5] = Cytotoxicity against dog MDCK cells assessed as cell viability measured after 45 hrs by Celltiter-Glo luminescence assay; type: cell-based, Canis lupus familiaris
How it was run: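 Non-infected MDCK cells were exposed to compound dilutions and viability was read by CellTiter-Glo luminescence. CC50 is the concentration reducing viability of uninfected cells by 50%, given as the mean of duplicate samples from three independent experiments.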

[6] = Cytotoxicity against dog MDCK cells assessed as cell viability measured at 100 uM after 45 hrs by Celltiter-Glo luminescence assay relative to control; type: cell-based, Canis lupus familiaris; conditions: read-out: Activity; how it was run: as §2
[7] = test system: Influenza A virus H3N2; assay: Antiviral activity against Influenza A virus A/Texas/50/2012(H3N2) infected in MDCK cells inhibition of virus-induced cytopathic effect measured after 45 hrs by CellTiter-Glo luminescence assay; type: functional, organism-based
How it was run: (§3)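 MDCK cells (5,000/well) were seeded one day before infection. Infection medium was high-glucose DMEM with 1% FBS and trypsin (1 μg/mL). Compounds were added at various concentrations and cells infected at MOI 0.1. After 45 h, viability was read by CellTiter-Glo luminescence. IC50 was taken from dose-response curves, as the mean of duplicate samples from three independent experiments.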

[8] = test system: Influenza A virus; assay: Antiviral activity against Influenza A virus A/WSN/33(H1N1) infected in MDCK cells assessed as inhibition of virus-induced cytopathic effect measured after 45 hrs by CellTiter-Glo luminescence assay; type: functional, organism-based; conditions: A/WSN/1933(H1N1); how it was run: as §3

Chain of Hemagglutinin (Influenza A virus) (B4URE7 as listed by the source): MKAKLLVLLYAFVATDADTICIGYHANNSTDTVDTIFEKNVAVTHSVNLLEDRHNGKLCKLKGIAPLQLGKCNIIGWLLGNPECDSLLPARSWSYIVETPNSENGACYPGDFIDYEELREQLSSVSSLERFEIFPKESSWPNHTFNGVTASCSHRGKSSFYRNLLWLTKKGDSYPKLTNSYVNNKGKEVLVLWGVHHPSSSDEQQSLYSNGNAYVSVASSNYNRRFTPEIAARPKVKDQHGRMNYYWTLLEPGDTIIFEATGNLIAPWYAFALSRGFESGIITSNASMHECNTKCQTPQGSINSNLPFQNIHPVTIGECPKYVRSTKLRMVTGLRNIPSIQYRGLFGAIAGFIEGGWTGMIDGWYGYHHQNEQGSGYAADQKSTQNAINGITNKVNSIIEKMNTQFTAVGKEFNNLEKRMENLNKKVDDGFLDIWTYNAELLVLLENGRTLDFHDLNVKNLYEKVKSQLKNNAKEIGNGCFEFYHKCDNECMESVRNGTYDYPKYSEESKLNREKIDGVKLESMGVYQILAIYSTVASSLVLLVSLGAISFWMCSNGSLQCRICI

Structure (SMILES)	inhibition [1]	Activity [2]	also measured
CC(C)C[C@H](NC(=O)[C@]12CCC(C)(C)C[C@H]1C1=CC[C@@H]3[C@@]4(C)CC[C@H](O)C(C)(C)[C@@H]4CC[C@@]3(C)[C@]1(C)CC2)C(=O)O	Active	Toxic	–
C[C@@H](O)[C@H](NC(=O)[C@]12CCC(C)(C)C[C@H]1C1=CC[C@@H]3[C@@]4(C)CC[C@H](O)C(C)(C)[C@@H]4CC[C@@]3(C)[C@]1(C)CC2)C(=O)O	Active	Toxic	–
CC[C@H](C)[C@H](NC(=O)[C@]12CCC(C)(C)C[C@H]1C1=CC[C@@H]3[C@@]4(C)CC[C@H](O)C(C)(C)[C@@H]4CC[C@@]3(C)[C@]1(C)CC2)C(=O)OC	Active	Toxic	–
CC1(C)CC[C@]2(C(=O)NCC(=O)O)CC[C@]3(C)C(=CC[C@@H]4[C@@]5(C)CC[C@H](O)C(C)(C)[C@@H]5CC[C@]43C)[C@@H]2C1	Active	Toxic	–
CSCC[C@H](NC(=O)[C@]12CCC(C)(C)C[C@H]1C1=CC[C@@H]3[C@@]4(C)CC[C@H](O)C(C)(C)[C@@H]4CC[C@@]3(C)[C@]1(C)CC2)C(=O)O	Active	Toxic	–
CC1(C)CC[C@]2(C(=O)N[C@@H](CCCNC(=N)N)C(=O)O)CC[C@]3(C)C(=CC[C@@H]4[C@@]5(C)CC[C@H](O)C(C)(C)[C@@H]5CC[C@]43C)[C@@H]2C1	Active	Toxic	inhibition at 100 µM [3]: 75%; inhibition [4]: Dose-dependent effect; CC50 at 45 h [5]: > 100 µM; viability at 45 h, 100 µM [6]: 75%; IC50 [7]: 14.1 µM; IC50 [8]: 6.64 µM
CC1(C)CC[C@]2(C(=O)N[C@@H](CCC(=O)O)C(=O)O)CC[C@]3(C)C(=CC[C@@H]4[C@@]5(C)CC[C@H](O)C(C)(C)[C@@H]5CC[C@]43C)[C@@H]2C1	Active	Toxic	–
COC(=O)[C@H](Cc1c[nH]c2ccccc12)NC(=O)[C@]12CCC(C)(C)C[C@H]1C1=CC[C@@H]3[C@@]4(C)CC[C@H](O)C(C)(C)[C@@H]4CC[C@@]3(C)[C@]1(C)CC2	Active	Toxic	–
COC(=O)CC[C@H](NC(=O)[C@]12CCC(C)(C)C[C@H]1C1=CC[C@@H]3[C@@]4(C)CC[C@H](O)C(C)(C)[C@@H]4CC[C@@]3(C)[C@]1(C)CC2)C(=O)OC	Active	Toxic	–
COC(=O)[C@H](C)NC(=O)[C@]12CCC(C)(C)C[C@H]1C1=CC[C@@H]3[C@@]4(C)CC[C@H](O)C(C)(C)[C@@H]4CC[C@@]3(C)[C@]1(C)CC2	Active	Toxic	–
COC(=O)C[C@H](NC(=O)[C@]12CCC(C)(C)C[C@H]1C1=CC[C@@H]3[C@@]4(C)CC[C@H](O)C(C)(C)[C@@H]4CC[C@@]3(C)[C@]1(C)CC2)C(=O)OC	Active	Toxic	–
CC1(C)CC[C@]2(C(=O)N[C@@H](Cc3c[nH]c4ccccc34)C(=O)O)CC[C@]3(C)C(=CC[C@@H]4[C@@]5(C)CC[C@H](O)C(C)(C)[C@@H]5CC[C@]43C)[C@@H]2C1	Active	Toxic	–
CC[C@H](C)[C@H](NC(=O)[C@]12CCC(C)(C)C[C@H]1C1=CC[C@@H]3[C@@]4(C)CC[C@H](O)C(C)(C)[C@@H]4CC[C@@]3(C)[C@]1(C)CC2)C(=O)O	Active	Toxic	–
COC(=O)[C@H](Cc1ccccc1)NC(=O)[C@]12CCC(C)(C)C[C@H]1C1=CC[C@@H]3[C@@]4(C)CC[C@H](O)C(C)(C)[C@@H]4CC[C@@]3(C)[C@]1(C)CC2	Active	Toxic	–
COC(=O)CNC(=O)[C@]12CCC(C)(C)C[C@H]1C1=CC[C@@H]3[C@@]4(C)CC[C@H](O)C(C)(C)[C@@H]4CC[C@@]3(C)[C@]1(C)CC2	Active	Toxic	–
CC1(C)CC[C@]2(C(=O)N3CCC[C@H]3C(=O)O)CC[C@]3(C)C(=CC[C@@H]4[C@@]5(C)CC[C@H](O)C(C)(C)[C@@H]5CC[C@]43C)[C@@H]2C1	Active	Toxic	–
COC(=O)[C@H](Cc1c[nH]cn1)NC(=O)[C@]12CCC(C)(C)C[C@H]1C1=CC[C@@H]3[C@@]4(C)CC[C@H](O)C(C)(C)[C@@H]4CC[C@@]3(C)[C@]1(C)CC2	Active	Toxic	–

Structure (SMILES)	inhibition [1]	Activity [2]	also measured
COC(=O)[C@H](CO)NC(=O)[C@]12CCC(C)(C)C[C@H]1C1=CC[C@@H]3[C@@]4(C)CC[C@H](O)C(C)(C)[C@@H]4CC[C@@]3(C)[C@]1(C)CC2	Active	Toxic	–
CCOC(=O)C1=C[C@@H](OC(CC)CC)[C@H](NC(C)=O)[C@@H](N)C1 [OSELTAMIVIR PHOSPHATE]	–	–	CC50 at 45 h [5]: > 100 µM; IC50 [7]: > 100 µM
CC1(C)CC[C@]2(C(=O)O)CC[C@]3(C)C(=CC[C@@H]4[C@@]5(C)CC[C@H](O)C(C)(C)[C@@H]5CC[C@]43C)[C@@H]2C1	Active	–	–
COC(=O)[C@@H](NC(=O)[C@]12CCC(C)(C)C[C@H]1C1=CC[C@@H]3[C@@]4(C)CC[C@H](O)C(C)(C)[C@@H]4CC[C@@]3(C)[C@]1(C)CC2)[C@@H](C)O	Active	Toxic	–
CC(C)[C@H](NC(=O)[C@]12CCC(C)(C)C[C@H]1C1=CC[C@@H]3[C@@]4(C)CC[C@H](O)C(C)(C)[C@@H]4CC[C@@]3(C)[C@]1(C)CC2)C(=O)O	Active	Toxic	–
CC1(C)CC[C@]2(C(=O)N[C@@H](Cc3ccccc3)C(=O)O)CC[C@]3(C)C(=CC[C@@H]4[C@@]5(C)CC[C@H](O)C(C)(C)[C@@H]5CC[C@]43C)[C@@H]2C1	Active	Toxic	–
COC(=O)[C@@H]1CCCN1C(=O)[C@]12CCC(C)(C)C[C@H]1C1=CC[C@@H]3[C@@]4(C)CC[C@H](O)C(C)(C)[C@@H]4CC[C@@]3(C)[C@]1(C)CC2	Active	Toxic	–
COC(=O)[C@H](Cc1ccc(O)cc1)NC(=O)[C@]12CCC(C)(C)C[C@H]1C1=CC[C@@H]3[C@@]4(C)CC[C@H](O)C(C)(C)[C@@H]4CC[C@@]3(C)[C@]1(C)CC2	Active	Toxic	–
CC1(C)CC[C@]2(C(=O)N[C@@H](CO)C(=O)O)CC[C@]3(C)C(=CC[C@@H]4[C@@]5(C)CC[C@H](O)C(C)(C)[C@@H]5CC[C@]43C)[C@@H]2C1	Active	Toxic	–
C[C@H](NC(=O)[C@]12CCC(C)(C)C[C@H]1C1=CC[C@@H]3[C@@]4(C)CC[C@H](O)C(C)(C)[C@@H]4CC[C@@]3(C)[C@]1(C)CC2)C(=O)O	Active	Toxic	–
COC(=O)[C@H](CCSC)NC(=O)[C@]12CCC(C)(C)C[C@H]1C1=CC[C@@H]3[C@@]4(C)CC[C@H](O)C(C)(C)[C@@H]4CC[C@@]3(C)[C@]1(C)CC2	Active	Toxic	–
CC1(C)CC[C@]2(C(=O)N[C@@H](CC(=O)O)C(=O)O)CC[C@]3(C)C(=CC[C@@H]4[C@@]5(C)CC[C@H](O)C(C)(C)[C@@H]5CC[C@]43C)[C@@H]2C1	Active	Toxic	–
COC(=O)[C@H](CC(C)C)NC(=O)[C@]12CCC(C)(C)C[C@H]1C1=CC[C@@H]3[C@@]4(C)CC[C@H](O)C(C)(C)[C@@H]4CC[C@@]3(C)[C@]1(C)CC2	Active	Toxic	–
COC(=O)[C@@H](NC(=O)[C@]12CCC(C)(C)C[C@H]1C1=CC[C@@H]3[C@@]4(C)CC[C@H](O)C(C)(C)[C@@H]4CC[C@@]3(C)[C@]1(C)CC2)C(C)C	Active	Toxic	–
CC1(C)CC[C@]2(C(=O)N[C@@H](Cc3ccc(O)cc3)C(=O)O)CC[C@]3(C)C(=CC[C@@H]4[C@@]5(C)CC[C@H](O)C(C)(C)[C@@H]5CC[C@]43C)[C@@H]2C1	Active	Toxic	–
CC1(C)CC[C@]2(C(=O)N[C@@H](Cc3c[nH]cn3)C(=O)O)CC[C@]3(C)C(=CC[C@@H]4[C@@]5(C)CC[C@H](O)C(C)(C)[C@@H]5CC[C@]43C)[C@@H]2C1	Active	Toxic	–
COC(=O)[C@H](CCCNC(=N)N)NC(=O)[C@]12CCC(C)(C)C[C@H]1C1=CC[C@@H]3[C@@]4(C)CC[C@H](O)C(C)(C)[C@@H]4CC[C@@]3(C)[C@]1(C)CC2	Active	Toxic	–
